Results reported in ChEMBL document CHEMBL2157868, “Design, synthesis, and preliminary biological evaluation of 6-O-glucose-azomycin adducts for diagnosis and therapy of hypoxic tumors” (J Med Chem, 2012).
The source made the active and inactive calls. The rule behind the calls is not given here.

Legend:
[1] = Cytotoxicity against human MOO6X cells after 3 days by MTT assay; format: functional, cell-based; settings: 72 h
Outline: (§1)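 MTT assay. Exponentially growing cells were seeded at 8 × 10² cells/well and held 24 h at 37 °C in 5% CO₂. Compound from a 2 mM stock in 95% ethanol was added, with a maximum final concentration of 1 mM. Exposure lasted 3 days at 37 °C. MTT was added for 4 h, formazan dissolved in DMSO, and absorbance read at 540 nm. IC50s were estimated from survival plots.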

HeLa [2] = assay: Cytotoxicity against human HeLa cells after 3 days by MTT assay; format: functional, cell-based; settings: 72 h; outline: as §1
[3] = Cytotoxicity against mouse KBALB cells after 3 days by MTT assay; format: functional, cell-based; settings: 72 h; outline: as §1
[4] = Cytotoxicity against mouse KBALB-STK cells after 3 days by MTT assay; format: functional, cell-based; settings: 72 h; outline: as §1
EMT6 [5] = assay: Cytotoxicity against mouse EMT6 cells after 3 days by MTT assay; format: functional, cell-based; settings: EMT6, 72 h; outline: as §1
EMT6 [6] = assay: Cytotoxicity against mouse EMT6 cells assessed as survival fraction ratio under hypoxic condition at 0.1 to 1 mM after 6 hrs relative to control; format: functional
EMT6 [7] = assay: Cytotoxicity against mouse EMT6 cells assessed as survival fraction ratio under hypoxic condition at 0.5 mM incubated for 30 mins followed by compound wash out measured after 10 to 14 days by clonogenic assay relative to control; format: functional
Outline: (§2)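 Clonogenic radiosensitization. Cells (300000 per dish, DMEM/F12) were grown 24 h at 37 °C, 5% CO₂, then exposed to compound for 30 min. Hypoxic dishes were degassed by six vacuum/N₂ cycles, and all dishes were shaken 30 min at room temperature. Dishes were ⁶⁰Co γ-irradiated (0–20 Gy) under N₂ or air, then trypsinized and replated. Colonies were grown 10−14 days, stained, and counted, in triplicate. Surviving fractions at 18 Gy were taken from survival plots.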

[8] = Cytotoxicity against human MOO6X cells assessed as survival fraction ratio under hypoxic condition at 0.5 mM incubated for 30 mins followed by compound wash out measured after 10 to 14 days by clonogenic assay relative to control; format: functional; outline: as §2
HeLa [9] = assay: Cytotoxicity against human HeLa cells assessed as survival fraction under hypoxic condition to hypoxic condition plus sensitizer at 0.5 mM after 30 mins by clonogenic assay relative to control
[10] = target: T1, Solute carrier family 2, facilitated glucose transporter member 1 (Homo sapiens) (UniProt P11166); assay: Binding affinity to recombinant GLUT1 expressed in Xenopus oocytes assessed as inhibition of [14C]glucose uptake after 20 mins by liquid scintillation counting; format: cell-based; settings: Oocyte
T1 sequence (whole entry): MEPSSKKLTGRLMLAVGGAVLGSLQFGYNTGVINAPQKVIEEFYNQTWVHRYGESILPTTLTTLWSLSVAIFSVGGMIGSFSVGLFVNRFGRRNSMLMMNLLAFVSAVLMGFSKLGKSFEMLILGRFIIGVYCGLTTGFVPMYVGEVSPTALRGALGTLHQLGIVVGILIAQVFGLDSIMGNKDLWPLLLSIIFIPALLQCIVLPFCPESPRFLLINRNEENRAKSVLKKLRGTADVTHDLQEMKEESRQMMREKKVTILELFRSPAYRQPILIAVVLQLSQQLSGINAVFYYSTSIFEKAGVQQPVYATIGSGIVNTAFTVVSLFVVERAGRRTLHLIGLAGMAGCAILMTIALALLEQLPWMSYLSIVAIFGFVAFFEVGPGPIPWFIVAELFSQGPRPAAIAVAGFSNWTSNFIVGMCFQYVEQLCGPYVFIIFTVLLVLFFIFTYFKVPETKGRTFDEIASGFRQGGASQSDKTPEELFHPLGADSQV
Outline: (§3)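 Xenopus oocytes expressing the GLUT were incubated in groups of 10−12 in Na⁺ transport medium (Hepes, pH 7.5) with [¹⁴C]glucose (1 μCi/mL) and inhibitor for 20 min at 20 °C. Oocytes were washed six times in ice-cold medium, dissolved in 1% SDS, and counted by liquid scintillation. Uptake inhibition was plotted against inhibitor concentration; for GLUT-2, EC50 came from four-parameter logistic fitting.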

[11] = target: T2, Solute carrier family 2, facilitated glucose transporter member 2 (Homo sapiens) (UniProt P11168); assay: Binding affinity to recombinant GLUT2 expressed in Xenopus oocytes assessed as inhibition of [14C]glucose uptake after 20 mins by liquid scintillation counting; format: cell-based; settings: Oocyte; outline: as §3
T2 sequence (whole entry): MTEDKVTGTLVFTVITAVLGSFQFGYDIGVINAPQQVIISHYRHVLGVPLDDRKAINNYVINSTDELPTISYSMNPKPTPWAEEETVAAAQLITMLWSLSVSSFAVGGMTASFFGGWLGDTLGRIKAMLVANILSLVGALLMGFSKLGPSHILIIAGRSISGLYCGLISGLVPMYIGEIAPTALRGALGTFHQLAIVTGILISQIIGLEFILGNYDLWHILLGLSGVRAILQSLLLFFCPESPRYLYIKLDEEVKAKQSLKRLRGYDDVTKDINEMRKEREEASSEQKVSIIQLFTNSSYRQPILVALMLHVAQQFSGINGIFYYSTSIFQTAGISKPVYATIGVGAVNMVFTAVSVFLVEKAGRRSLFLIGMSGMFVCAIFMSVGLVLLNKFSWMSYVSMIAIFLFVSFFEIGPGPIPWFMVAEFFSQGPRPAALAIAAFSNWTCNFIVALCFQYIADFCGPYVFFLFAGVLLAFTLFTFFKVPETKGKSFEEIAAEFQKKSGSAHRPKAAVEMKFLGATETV

[12] = Ratio of IAZA IC50 to compound IC50 for human MOO6X cells; format: functional

| inhibition [10] | ED50 [11] | Structure (SMILES) | IC50 [1] | IC50 (HeLa [2]) | IC50 [3] | IC50 [4] | IC50 (EMT6 [5]) | Ratio (EMT6 [6]) | Ratio (EMT6 [7]) | Ratio [8] | Ratio (HeLa [9]) | Ratio IC50 [12] |
| --- | --- | --- | --- | --- | --- | --- | --- | --- | --- | --- | --- | --- |
| – | – | O=[N+]([O-])c1nccn1[C@H]1O[C@H](C[123I])[C@@H](O)[C@@H]1O [IODOAZOMYCIN ARABINOSIDE] | > 1000 µM | > 1000 µM | 500 µM | 500 µM | > 1000 µM | 1.5 | – | – | – | – |
| – | – | O=[N+]([O-])c1nccn1CC([18F])COC[C@H]1OC(O)[C@H](O)[C@@H](O)[C@@H]1O (mixture of isomers) | > 1000 µM | > 1000 µM | > 1000 µM | > 1000 µM | > 1000 µM | – | 1.2 | 1.3 | 1.3 | – |
| Active | 500 µM | O=[N+]([O-])c1nccn1/C=C/COC[C@H]1OC(O)[C@H](O)[C@@H](O)[C@@H]1O (mixture of isomers) | – | – | – | – | > 1000 µM | – | 1.4 | 1.3 | 1.7 | – |
| – | – | O=[N+]([O-])c1nccn1CC(O)COC[C@H]1OC(O)[C@H](O)[C@@H](O)[C@@H]1O (mixture of isomers) | 50 µM | 500 µM | 500 µM | 500 µM | 600 µM | – | 1 | 1 | 1.2 | 10 |
